Data taken from publication PMC4183664 (Journal of the American Chemical Society, 2014).

What was measured:
[1] = system: SW-480 colon cancer cells; test: Effect of GLUT1 inhibitors on internalization of BLM-Cy5**; format: cell-based; conditions: pretreatment with different concentrations of inhibitor, 37 °C, 2 h, then 25 μM dye-labeled conjugate 44; 2 s exposure
In short: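 SW480 cells kept in RPMI 1640 with 10% FBS and 1% pen-strep at 37 °C, 5% CO2. Seeded on glass chamber slides at 5000 cells/well for 48 h. At 70% confluence, rinsed with PBS and switched to phenol-red-free RPMI. Pretreated 2 h at 37 °C with cytochalasin B or phloretin, then 25 μM Cy5-labeled conjugate for 1 h at 37 °C. PBS-washed, fixed 5 min in 4% paraformaldehyde, DAPI-mounted, imaged through Cy5 filter with 40× oil objective; cells counted.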

[2] = system: DU145 human prostate cancer cells; test: MTT cytotoxicity assay; format: cell-based; conditions: 24 h incubation, four concentrations, 5% DMSO, MTT read at 560 nm
In short: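 DU145 cells grown in log phase in MEM with 10% FBS and 1% pen-strep. Trypsinized, seeded at 5000 cells/well and incubated 24 h. Medium replaced with compound-containing medium (5% DMSO final) for 24 h. MTT solution (5 mg/mL in PBS, pH 7.4) added for 3 h at 37 °C. Crystals dissolved in DMSO; absorbance read at 560 nm, reference 670 nm. Viability = OD560/[OD560(positive control) − OD560(negative control)], with linear fit.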

[3] = system: supercoiled pSP64 plasmid DNA; test: Relaxation of supercoiled pSP64 plasmid DNA by Fe; format: biochemical; conditions: Fe(II) chelate; pSP64, 50 mM Tris-HCl pH 8.0, 25 °C, 30 min; agarose gel
In short: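 200 ng supercoiled pSP64 treated with freshly prepared Fe2+ (from ferrous ammonium sulfate) plus compound at 2 or 4 μM, in 50 mM Tris-HCl pH 8.0, 25 °C for 30 min. Quenched with glycerol/bromophenol blue loading buffer. Run on 1% agarose gel in 9 mM Tris-borate pH 8.3 with 320 μM Na2EDTA, 96 V for 2 h. Stained 1 h with 0.5 μg/mL ethidium bromide, destained in water, viewed under UV. Cleaved DNA given as percent of total per lane.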

supercoiled DNA = conditions: relative to BLM; cited from earlier work

| Molecule | inhibition of BLM-Cy5** (44) binding/uptake [1] | cytotoxicity toward cultured DU145 cells (cell viability, MTT) [2] | extent of double-strand cleavage of plasmid DNA [3] | double-strand DNA cleavage (supercoiled DNA) | potency of supercoiled DNA relaxation, fold less than for BLM (supercoiled DNA) |
| --- | --- | --- | --- | --- | --- |
| C=C1[C@@H](C)[C@H]2[C@H](Cc3ccccc3)NC(=O)[C@]23OC(=O)/C=C/[C@H](O)CCC[C@@H](C)C/C=C/[C@H]3[C@@H]1O [cytochalasin B] | substantial and dose-dependent inhibition | – | – | – | – |
| O=C(CCc1ccc(O)cc1)c1c(O)cc(O)cc1O [phloretin] | substantial and dose-dependent inhibition | – | – | – | – |
| bleomycin A5 [BLM A5] | – | the most potent of the derivatives tested | – | – | – |
| deglycobleomycin A5 [deglycoBLM A5] | – | cytotoxic to DU145 cells but much less so than BLM A5 | minimal double-strand cleavage of plasmid DNA | much less double-strand cleavage is apparent | 2–3 fold |
